Data as given in ChEMBL document CHEMBL1154690, “Identification of novel, selective, and stable inhibitors of class II histone deacetylases. Validation studies of the inhibition of the enzymatic activity of HDAC4 by small molecules as a novel approach for cancer therapy” (J Med Chem, 2009).

Tests used:
[1] = target: T1, Histone deacetylase 1 (Homo sapiens, UniProt Q13547); experiment: Inhibition of HDAC1
[2] = Inhibition of constitutively active mutant HDAC4 (653-1084) from Escherichia coli
Method in brief: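 Bacterially expressed HDAC4 carrying an H-to-Y active-site mutation, giving a constitutively active mutant enzyme, was used in the enzymatic inhibition assay.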

[3] = Inhibition of wild type HDAC4 (653-1084) from Escherichia coli
Method in brief: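 Wild-type HDAC4 expressed in bacteria was assayed with an unnatural trifluoroacetyl-lysine substrate to boost its enzymatic efficiency.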

[4] = target: T2, Protein deacetylase HDAC6 (Homo sapiens, UniProt Q9UBN7); experiment: Inhibition of HDAC6
T2 sequence (Q9UBN7 whole entry): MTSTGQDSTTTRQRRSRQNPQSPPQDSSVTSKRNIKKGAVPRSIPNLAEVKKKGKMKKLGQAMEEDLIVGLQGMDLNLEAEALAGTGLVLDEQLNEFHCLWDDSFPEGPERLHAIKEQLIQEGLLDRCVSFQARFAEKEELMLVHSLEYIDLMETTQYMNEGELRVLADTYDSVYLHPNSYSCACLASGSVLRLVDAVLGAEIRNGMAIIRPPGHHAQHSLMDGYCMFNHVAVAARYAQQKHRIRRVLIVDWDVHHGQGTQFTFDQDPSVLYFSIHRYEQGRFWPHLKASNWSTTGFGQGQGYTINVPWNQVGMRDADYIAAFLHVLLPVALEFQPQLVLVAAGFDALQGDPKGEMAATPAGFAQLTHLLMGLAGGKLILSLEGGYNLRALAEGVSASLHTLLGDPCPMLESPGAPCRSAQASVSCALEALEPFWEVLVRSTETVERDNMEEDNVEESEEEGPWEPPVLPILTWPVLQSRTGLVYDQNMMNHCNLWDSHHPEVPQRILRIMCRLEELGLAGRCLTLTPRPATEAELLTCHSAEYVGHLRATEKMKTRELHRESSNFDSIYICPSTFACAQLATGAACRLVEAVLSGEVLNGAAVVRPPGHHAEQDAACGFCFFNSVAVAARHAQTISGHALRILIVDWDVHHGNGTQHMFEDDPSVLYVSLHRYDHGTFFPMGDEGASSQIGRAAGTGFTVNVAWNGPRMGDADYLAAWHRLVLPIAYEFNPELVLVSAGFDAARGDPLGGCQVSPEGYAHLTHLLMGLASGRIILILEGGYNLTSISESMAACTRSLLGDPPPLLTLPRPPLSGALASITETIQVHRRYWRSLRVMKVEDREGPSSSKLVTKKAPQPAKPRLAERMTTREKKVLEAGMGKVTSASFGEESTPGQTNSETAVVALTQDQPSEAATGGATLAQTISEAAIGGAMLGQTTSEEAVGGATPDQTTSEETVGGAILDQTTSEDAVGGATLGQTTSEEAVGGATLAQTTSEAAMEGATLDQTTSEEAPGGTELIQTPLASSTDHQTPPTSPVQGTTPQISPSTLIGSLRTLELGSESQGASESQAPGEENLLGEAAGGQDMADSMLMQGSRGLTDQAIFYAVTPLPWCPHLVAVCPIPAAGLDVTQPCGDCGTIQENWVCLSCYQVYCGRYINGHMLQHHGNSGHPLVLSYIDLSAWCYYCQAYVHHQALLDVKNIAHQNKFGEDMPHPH

[5] = Metabolic stability in S9 fraction of human HACT116 cells assessed as half life by LC-MS/MS analysis; type: ADME, subcellular; conditions: S9 fraction of HACT116 (HCT116) cells
[6] = Metabolic stability in human HCT116 cells assessed as half life by LC-MS/MS analysis; type: ADME, cell-based, HCT-116
[7] = target: T2, Protein deacetylase HDAC6; experiment: Inhibition of HDAC6 in human HCT116 cells assessed as alpha-tubulin hyperacetylation after 24 hrs; type: cell-based, HCT-116
Method in brief: (§1)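 HCT116 cells were exposed to inhibitor for 72 h in the proliferation assay, or for 24 h for the histone H3 and α-tubulin deacetylation read-outs. Medium was replaced with fresh inhibitor every 12 h throughout. EC50 was taken as the mean of two independent determinations.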

[8] = Selectivity ratio of IC50 for Escherichia coli HDAC4 WT (653-1084) to IC50 for HDAC1
[9] = target: T1, Histone deacetylase 1; experiment: Inhibition of HDAC1 in human HCT116 cells assessed as inhibition of histone-H3 deacetylation after 24 hrs; type: cell-based, HCT-116; method in brief: as §1
[10] = system: HCT-116; experiment: Antiproliferative activity against human HCT116 cells after 72 hrs; type: functional, cell-based; conditions: HCT-116, 72 h; method in brief: as §1

T1 sequence (Q13547 whole entry): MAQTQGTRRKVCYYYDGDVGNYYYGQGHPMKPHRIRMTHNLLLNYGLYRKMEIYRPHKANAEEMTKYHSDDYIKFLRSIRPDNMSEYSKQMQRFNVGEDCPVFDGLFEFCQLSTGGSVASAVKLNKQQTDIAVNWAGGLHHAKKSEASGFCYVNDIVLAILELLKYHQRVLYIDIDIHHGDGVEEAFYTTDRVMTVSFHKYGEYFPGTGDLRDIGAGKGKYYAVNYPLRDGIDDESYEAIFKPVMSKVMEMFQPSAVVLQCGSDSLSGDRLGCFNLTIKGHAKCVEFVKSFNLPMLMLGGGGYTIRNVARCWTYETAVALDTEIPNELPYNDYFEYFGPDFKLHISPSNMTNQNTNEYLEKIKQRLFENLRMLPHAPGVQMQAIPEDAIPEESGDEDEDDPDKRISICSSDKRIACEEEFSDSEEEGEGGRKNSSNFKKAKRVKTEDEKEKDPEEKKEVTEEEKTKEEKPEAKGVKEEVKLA

Row | Compound | IC50 [1] [nM] | IC50 [2] [nM] | IC50 [3] [nM] | IC50 [4] [nM] | half-life [5] [h] | half-life [6] [h] | EC50 [7] [nM] | Ratio IC50 [8] | EC50 [9] [nM] | EC50 [10] [nM]
1 | COc1ccc(-c2ccc(C(=O)C(F)(F)F)s2)cc1 | > 1000 | > 1000 | 110 | > 1000 |  |  |  |  |  | 
2 | O=C(c1ccc(-c2nc(CS(=O)(=O)c3cccs3)no2)s1)C(F)(F)F |  | 1000 | 35 |  | 0.867 | 6 |  |  |  | 
3 | O=C(c1cc(-c2ccccc2)cs1)C(F)(F)F | > 10000 | > 10000 | 3200 | 1900 |  |  |  |  |  | 
4 | O=C(c1ccc(-c2ccccn2)s1)C(F)(F)F | > 1000 | > 1000 | 540 | > 1000 |  |  |  |  |  | 
5 | O=C(c1ccc(-c2ccc3[nH]ccc3c2)s1)C(F)(F)F | > 10000 | 6200 | > 10000 | > 5000 |  |  |  |  |  | 
6 | COc1cccc(-c2ccc(C(=O)C(F)(F)F)s2)c1 | > 10000 | > 5000 | 3800 | 3100 |  |  |  |  |  | 
7 | O=C(c1ccc(-c2ccccc2)s1)C(F)(F)F | > 20000 | 2800 | 2800 | 170 |  |  |  |  |  | 
8 | COc1ccccc1-c1ccc(C(=O)C(F)(F)F)s1 | > 10000 | 3500 | > 10000 | 6300 |  |  |  |  |  | 
9 | O=C(c1ccc(-c2ccc3c(c2)OCCO3)s1)C(F)(F)F | > 10000 | 1400 | > 10000 | 37 |  |  |  |  |  | 

These reach a lower IC50 [2]. Values come first.

Row | IC50 [1] [nM] | IC50 [2] [nM] | IC50 [3] [nM] | IC50 [4] [nM] | half-life [5] [h] | half-life [6] [h] | EC50 [7] [nM] | Ratio IC50 [8] | EC50 [9] [nM] | EC50 [10] [nM] | Compound
10 | 2700 | 14 | 160 | 41 | > 2 | 8 |  |  |  |  | N#Cc1ccc(-c2ccc(C(=O)C(F)(F)F)s2)cc1
11 | 2500 | 60 | 74 | 27 |  |  |  |  |  |  | O=C(O)c1ccc(-c2ccc(C(=O)C(F)(F)F)s2)cc1
12 | > 10000 | 12 | 72 | 29 | > 2 |  |  |  |  |  | CC(=O)c1ccc(-c2ccc(C(=O)C(F)(F)F)s2)cc1
13 | 2700 | 780 | 24 | 230 | > 2 |  | 640 | > 100 | 9000 | 12800 | CS(=O)(=O)Cc1noc(-c2ccc(C(=O)C(F)(F)F)s2)n1
14 | 3700 | 190 | 130 | 210 | 0.25 |  |  | 25 |  |  | O=C(c1cnc(-c2ccccc2)s1)C(F)(F)F
15 | 12800 | 96 | 310 | 70 |  | 11 | 1000 |  | > 50000 | > 50000 | O=C(O)c1cccc(-c2ccc(C(=O)C(F)(F)F)s2)c1
16 | 910 | 54 | 160 | 15 | 0.167 |  |  |  |  |  | O=C(c1ccc(-c2ccc3nccnc3c2)s1)C(F)(F)F
17 |  | 87 | 98 |  | 0.25 |  |  |  |  |  | CN(Cc1ccc2nccnc2c1)C(=O)c1ccc(C(=O)C(F)(F)F)s1
18 |  | 520 | 30 |  |  |  |  |  |  |  | CCCS(=O)(=O)Cc1noc(-c2ccc(C(=O)C(F)(F)F)s2)n1
19 |  | 680 | 60 |  | > 2 |  |  |  |  |  | O=C(c1ccc(-c2nc(CS(=O)(=O)Cc3ccc(F)cc3)no2)s1)C(F)(F)F
